Calls of active or inactive are those of the source. No cut-off for these calls is given here.
What was measured:
[1] = Inhibition of Vpu ion channel in HIV1 93BR029 in human MDM assessed as inhibition of vrius release; set-up: species or system Human immunodeficiency virus 1
[2] = system: Human immunodeficiency virus 1; assay: Antiviral activity against HIV1 Ba-L in human MDM assessed as inhibition integration of virus to host cell genome at 100 nM; format: functional, organism-based
[3] = Selectivity index, ratio of TC50 for human MDM cells to EC50 for HIV1 92UG029 infected in human MDM cells; format: toxicity, cell-based; details: read-out: Selectivity Index
[4] = system: MDM; assay: Inhibition of Vpu ion channel in 0.001 to 0.01 MOI HIV1 Ba-L infected in 10 days differentiated human MDM cells assessed as viral inhibition by RT assay; format: cell-based; details: Human immunodeficiency virus 1
Procedure, shortened: (§1)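 MDM differentiated for 7, 10 or 14 days were infected with HIV-1 Ba-L across a range of MOIs, washed three times with PBS and cultured 7 days with 10 μM compound or equal-volume DMSO. On day 7 postinfection, supernatant RT activity was measured (and infectivity on TZM-bl cells). Cell lysates went to real-time PCR for LTR-gag DNA, normalised to albumin copies.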

[5] = system: MDM; assay: Inhibition of Vpu ion channel in 0.001 MOI HIV1 Ba-L infected in 14 days differentiated human MDM cells assessed as viral inhibition by RT assay; format: cell-based; set-up: scale not given: the % may be the effect or the level left; details: Human immunodeficiency virus 1; procedure, shortened: as §1
[6] = target: Protease (Human immunodeficiency virus 1) (UniProt Q9YQ12); assay: Inhibition of HIV1 protease assessed as substrate cleavage by cell free assay
Sequence of Protease (Human immunodeficiency virus 1) (Q9YQ12 as listed by the source): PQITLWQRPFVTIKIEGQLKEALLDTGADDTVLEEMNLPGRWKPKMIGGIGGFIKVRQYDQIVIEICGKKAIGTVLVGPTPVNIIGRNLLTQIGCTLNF
Procedure, shortened: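 Cell-free fluorometric protease assay: compound (1–100 μM) was premixed with 2 μM quenched HIV-1 protease substrate 1. Background fluorescence (ex 340/em 490 nm) was read every 5 s for 5 min. HIV-1 protease was then added at 1.5% and cleavage followed for a further 5 min. LPV and EFV served as controls.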

[7] = system: MDM; assay: Inhibition of Vpu ion channel in 0.05 MOI HIV1 Ba-L chronically infected in 7-14 days differentiated human MDM cells assessed as viral inhibition at 10 uM after 7 days post treatment; format: cell-based; details: Human immunodeficiency virus 1
Procedure, shortened: (§2)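 Chronic infection model: MDM were incubated with HIV-1 Ba-L for 3 h and left 7 days unwashed, then washed three times and given a single 10 μM dose (DMSO control). Supernatants were sampled routinely for RT activity. In the washout arm, compound was removed and cells kept drug-free for an additional 20 days.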

[8] = system: MDM; assay: Inhibition of Vpu ion channel in 0.001 MOI HIV1 Ba-L infected in 14 days differentiated human MDM cells assessed as viral inhibition by TZM-bl infectivity assay; format: cell-based; details: Human immunodeficiency virus 1; procedure, shortened: as §1
[9] = system: PM1; assay: Inhibition of Vpu ion channel in 0.05 MOI HIV1 NL4-3 infected in PM1 cells assessed as viral inhibition measured at 10 uM after 7 days by […]; details: Human immunodeficiency virus 1
[10] = Inhibition of Vpu ion channel in HIV1 G-92NG003-G3 in human MDM assessed as inhibition of vrius release; set-up: species or system Human immunodeficiency virus 1
[11] = system: Human immunodeficiency virus 1; assay: Antiviral activity against HIV1 Ba-L in 14 days differentiated human MDM assessed as decrease in intracellular p24 level at 10 uM after 7 days by Western blot analysis; format: functional, organism-based
Procedure, shortened: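 Day 14 MDM were chronically infected with HIV-1 Ba-L, then given 10 μM compound or DMSO and harvested on day 28. Lysates with equal total protein (checked by β-actin) were run on a 10% polyacrylamide gel and blotted to nitrocellulose. Blots were probed with HIV-1-seropositive human serum, then HRP anti-human IgG.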

[12] = system: MDM; assay: Inhibition of Vpu ion channel in 0.01 MOI HIV1 Ba-L infected in 10 days differentiated human MDM cells assessed as viral inhibition by TZM-bl infectivity assay; format: cell-based; details: Human immunodeficiency virus 1; procedure, shortened: as §1
[13] = system: MDM; assay: Inhibition of Vpu ion channel in 0.05 MOI HIV1 Ba-L chronically infected in 7-14 days differentiated human MDM cells assessed as viral inhibition at 10 uM after 7 days post treatment measured after 20 days drug washout period; format: cell-based; details: Human immunodeficiency virus 1; procedure, shortened: as §2
[14] = Selectivity index, ratio of TC50 for human MDM cells to EC50 for HIV1 5705.72 infected in human MDM cells; format: toxicity, cell-based; details: read-out: Selectivity Index
[15] = Selectivity index, ratio of TC50 for human MDM cells to EC50 for HIV1 92TH001 infected in human MDM cells; format: toxicity, cell-based; details: read-out: Selectivity Index
[16] = Selectivity index, ratio of TC50 for human MDM cells to EC50 for HIV1 G-92NG003-G3 infected in human MDM cells; format: toxicity, cell-based; details: read-out: Selectivity Index
[17] = system: MDM; assay: Inhibition of Vpu ion channel in 0.05 MOI HIV1 Ba-L chronically infected in 10-14 days differentiated human MDM cells assessed as viral inhibition after 5 days post treatment relative to control; format: cell-based; details: Human immunodeficiency virus 1; procedure, shortened: as §2
[18] = system: PM1; assay: Inhibition of Vpu ion channel in 0.05 MOI HIV1 NL4-3 infected in PM1 cells assessed as viral inhibition measured after 7 days by […]; details: Human immunodeficiency virus 1
[19] = Cytotoxicity against human MDM cells assessed as cell viability at 0 to 10 uM by MTT assay; format: cell-based; details: read-out: Activity
Procedure, shortened: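 Infected day 14 MDM were exposed to compound, up to 10 μM in parallel antiviral assays or extended to 1,000 μM for TC50. On day 7, half the medium was removed and 100 μg MTT added per well for 5 h at 37°C. Formazan was dissolved in acidified isopropanol with 10% Triton X-100 and A560 read. Viability was expressed vs DMSO controls; TC50 by nonlinear regression (n = 3).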

[20] = system: Human immunodeficiency virus 1; assay: (§3) Inhibition of Vpu ion channel in HIV1 Ba-L in human MDM assessed as inhibition of vrius release
Procedure, shortened: (§4)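 Day 14 MDM were infected with HIV-1 Ba-L for 3 h, washed three times and cultured with compound from 10 to 0 μM (0 μM containing matched DMSO). Day 7 supernatants were assayed for RT activity and converted to percent of virus control. EC50 came from nonlinear regression; n = 6 experiments, each in triplicate.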

[21] = as §3; set-up: species or system Human immunodeficiency virus 1; procedure, shortened: as §4
[22] = Inhibition of Vpu ion channel in HIV1 1064.52 in human MDM assessed as inhibition of vrius release; set-up: species or system Human immunodeficiency virus 1
[23] = system: PBMC; assay: Inhibition of Vpu ion channel in 0.05 MOI HIV1 NL4-3 infected in human PBMC cells assessed as viral inhibition measured after 7 days by […]; details: Human immunodeficiency virus 1
[24] = system: Human immunodeficiency virus 1; assay: Antiviral activity against HIV1 Ba-L in human MDM assessed as inhibition integration of virus to host cell genome at 10 nM by RT assay; format: functional; details: Human immunodeficiency virus 1, Ba-L
[25] = system: MT2; assay: Inhibition of Vpu ion channel in 0.05 MOI HIV1 NL4-3 infected in MT2 cells assessed as viral inhibition measured at 10 uM after 7 days by […]; details: Human immunodeficiency virus 1
[26] = system: Human immunodeficiency virus 2; assay: Antiviral activity against 0.05 MOI HIV2 cytopathic strain chronically infected in 7-14 days differentiated human MDM cells assessed as viral inhibition measured after 7 days; format: functional
Procedure, shortened: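 Day 14 MDM from three seronegative donors were infected at MOI 0.05 for 7 days, then washed free of extracellular virus. Cultures then ran a further 7 days with or without 10 μM BIT225, from day 21. Day 28 supernatants were assayed by RT activity ELISA. Percent inhibition was taken versus untreated controls, as mean of three donors.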

With `Cn1cc(-c2cccc3cc(C(=O)NC(=N)N)ccc23)cn1` the EC50 [1] was 1900 nM, the Activity [2] was “Active” and the selectivity ratio [3] was 14. For the same molecule, the inhibition [4] was 82%, the Activity [5] was 77% and the Activity [6] was “inactive”. The Activity [7] was “Active”, the inhibition [8] was 90.3% and the inhibition [9] was 21%. The EC50 [10] was 1600 nM, the Activity [11] was “Active” and the inhibition [12] was 90.4%. For the same molecule, the Activity [13] was “inactive”, the selectivity ratio [14] was 39.3 and the selectivity ratio [15] was 140. For the same molecule, the selectivity ratio [16] was 131, the inhibition [17] was 91.5% and the inhibition [18] was 93.1%. For the same molecule, the viability at up to 10 µM [19] was > 96%, the Activity [20] was “Dose-dependent effect” and the EC50 [21] was 2250 nM. It also gave an EC50 [22] of 2700 nM, an inhibition [23] of 95.8% and an inhibition at 0.01 µM [24] of 99%. For the same molecule, the inhibition [25] was 24% and the “inhibition (INH)” value [26] was 6.1%.

— ChEMBL document CHEMBL1240369, “Antiviral efficacy of the novel compound BIT225 against HIV-1 release from human macrophages” (Antimicrob Agents Chemother, 2010)
